Test results reported in ChEMBL document CHEMBL3244325, “Diastereoisomeric N-tetrahydrofurfurylnoroxymorphones with opioid agonist--antagonist properties” (J Med Chem, 1977).

What was measured:
[1] = Toxicity in sc dosed mouse; format: organism-based; conditions: in vivo
How it was run: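 Acute toxicity in mice, expressed as LD50 calculated by the Litchfield and Wilcoxon method.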

Mus musculus [2] = organism: Mus musculus; test: Inhibition of morphine-induced analgesia in mouse by tail clip method; format: functional
How it was run: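 Mice dosed subcutaneously; morphine antagonism measured as suppression of morphine analgesia by a tail-clip-based procedure. AD50 in mg/kg estimated by graphical evaluation of log dose-response curves.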

Mus musculus [3] = test: Analgesic activity in sc dosed mouse assessed as inhibition of phenylquinone-induced writhing; format: functional
Mus musculus [4] = test: Analgesic activity in sc dosed mouse by hot plate method; format: functional
Mus musculus [5] = test: Analgesic activity in sc dosed mouse by tail clip method; format: functional
Mus musculus [6] = test: Ratio of morphine hydrochloride ED50 to compound ED50 for sc dosed mouse assessed as inhibition of phenylquinone-induced writhing; format: functional
Mus musculus [7] = test: Ratio of LD50 in sc dosed mouse to ED50 in sc dosed mouse by writhing test

Row | SMILES | LD50 [1] | AD50 (Mus musculus [2]) | ED50 (Mus musculus [3]) | ED50 (Mus musculus [4]) | ED50 (Mus musculus [5]) | Ratio ED50 (Mus musculus [6]) | Ratio LD50/ED50 (Mus musculus [7])
1 | C=CCN1CC[C@]23c4c5ccc(O)c4O[C@H]2[C@@H](O)C=C[C@H]3[C@H]1C5.Cl [NALORPHINE HYDROCHLORIDE] | 560 mg/kg | 1 mg/kg | 0.5 mg/kg |  |  |  | 
2 | CN1CC[C@]23c4c5ccc(O)c4O[C@H]2[C@@H](O)C=C[C@H]3[C@H]1C5.Cl [MORPHINE HYDROCHLORIDE] |  |  | 0.5 mg/kg | 1.2 mg/kg | 11 mg/kg |  | 
3 | C=CCN1CC[C@]23c4c5ccc(O)c4O[C@H]2C(=O)CC[C@@]3(O)[C@H]1C5.Cl [NALOXONE HYDROCHLORIDE] | 286 mg/kg | 0.03 mg/kg |  |  |  |  | 
4 | CC(C)=CCN1CCC2(C)c3cc(O)ccc3CC1C2C.Cl (stereo not given) [PENTAZOCINE HYDROCHLORIDE] | 220 mg/kg | 8 mg/kg | 1.4 mg/kg |  |  |  | 
5 | Cl.O=C1CC[C@@]2(O)[C@H]3Cc4ccc(O)c5c4[C@@]2(CCN3C[C@@H]2CCCO2)[C@H]1O5 | 810 mg/kg | 5 mg/kg |  |  |  |  | 
6 | Cl.O=C1CC[C@@]2(O)[C@H]3Cc4ccc(O)c5c4[C@@]2(CCN3C[C@H]2CCCO2)[C@H]1O5 | 955 mg/kg | 4 mg/kg | 0.02 mg/kg | 1.9 mg/kg | 200 mg/kg | 25 | 47750
